Measurements from ChEMBL document CHEMBL1782030, “Polyethylene glycol-based homologated ligands for nicotinic acetylcholine receptors” (Bioorg Med Chem, 2008).

Assay: Displacement of [3H]epibatidine from nAChR in rat cerebral cortex
Type: tissue-based
How it was run: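 Rat cerebral cortex membranes used as receptor source; competition binding against the radioligand [3H]epibatidine. Ki values given as mean ± SEM of three experiments, each run in triplicate.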

Compared with CC(=O)N1CC[N+](C)(C)CC1 [ACETYLDIMETHYLPIPERAZINIUM IODIDE], COC(=O)N1CC[N+](C)(C)CC1 is 5.4-fold lower in Ki: 3.6 µM for the first, 0.67 µM for the second.

First: COCCOCCOCCOCCOCCOCCOC(=O)N1CC[N+](C)(C)CC1
Second: COCCOCCOCCOCCOCCOC(=O)N1CC[N+](C)(C)CC1
The Ki of the first is 2-fold lower: 19 µM for the first, 38 µM for the second. The first binds more tightly here.

Compared with COCC#Cc1cncc(OC[C@@H]2CCCN2C)c1, COCCOCC#Cc1cncc(OC[C@@H]2CCCN2C)c1 is 3.2-fold higher in Ki: 0.0047 µM for the first, 0.015 µM for the second. The first binds more tightly here.

Compared with COCCOCCOCCOCCOCCOCC#Cc1cncc(OC[C@@H]2CCCN2C)c1, COCCOCCOCCOCCOCCOCCOCC#Cc1cncc(OC[C@@H]2CCCN2C)c1 is 1.6-fold higher in Ki: 0.04 µM for the first, 0.063 µM for the second.

Compared with COCCOCCOCC#Cc1cncc(OC[C@@H]2CCCN2C)c1, COCCOCCOCCOCC#Cc1cncc(OC[C@@H]2CCCN2C)c1 is 2-fold higher in Ki: 0.0075 µM for the first, 0.015 µM for the second. The first binds more tightly here.

Compared with COCCOC(=O)NCC[N+](C)(C)C, COCCOCCOC(=O)NCC[N+](C)(C)C is 1.7-fold lower in Ki: 54 µM for the first, 32 µM for the second.

Going from COC(=O)NCC[N+](C)(C)C to COCCOCCOCCOC(=O)NCC[N+](C)(C)C, the Ki rises from 14 µM to 70 µM (5-fold).

Compared with COCCOCCOC(=O)N1CC[N+](C)(C)CC1, COCCOCCOCCOC(=O)N1CC[N+](C)(C)CC1 is 5.9-fold higher in Ki: 8.2 µM for the first, 48 µM for the second.

Compared with COCCOCCOCCOCCOCCOC(=O)NCC[N+](C)(C)C, COCCOCCOCCOCCOCCOCCOC(=O)NCC[N+](C)(C)C is 6.3-fold lower in Ki: 190 µM for the first, 30 µM for the second.

Going from CN1CCC[C@H]1COc1cncc(C#CCO)c1 to COCCOCCOCCOCCOCC#Cc1cncc(OC[C@@H]2CCCN2C)c1, the Ki rises from 0.0031 µM to 0.03 µM (9.7-fold).

First: COCCOCCOCCOCCOC(=O)N1CC[N+](C)(C)CC1
Second: COCCOC(=O)N1CC[N+](C)(C)CC1
The Ki of the first is 8.7-fold higher: 26 µM for the first, 3 µM for the second. The second binds more tightly here.

COCCOCCOCCOCCOC(=O)NCC[N+](C)(C)C gave a Ki of 150 µM.
